Measured values reported in ChEMBL document CHEMBL3108729, “Design, synthesis and anticonvulsant evaluation of N-(benzo[d]thiazol-2-ylcarbamoyl)-2-methyl-4-oxoquinazoline-3(4H)-carbothioamide derivatives: a hybrid pharmacophore approach” (Eur J Med Chem, 2013).

Key:
Rattus norvegicus [1] = assay: Anticonvulsant activity in Wistar rat assessed as inhibition of GABA-induced seizures measuring minimum GABA level per 100 mg whole brain required for 50 % inhibition at 30 mg/kg, po for 7 days (reference value: 51.5 +/- 2.60 ug/100 mg brain); format: functional
In short: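 Adult Wistar rats in groups of six were dosed orally at 30 mg/kg for 7 days. Whole-brain GABA was then measured enzymatically in ethanol extracts as µg/100 mg tissue. Values are mean ± SEM of six rats versus control (Student's t test).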

Mus musculus [2] = assay: Neurotoxicity in ip dosed albino mouse after 4 hrs by rotorod test; format: toxicity, organism-based; conditions: in vivo
In short: (§1)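 Swiss mice, four per dose, received 30, 100 or 300 mg/kg i.p. and were placed on a rotorod at 0.5 and 4 h. Neurotoxicity meant failure to keep balance for 1 min. The value reported is the minimum dose affecting half or more of the mice.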

Rattus norvegicus [3] = assay: Anticonvulsant activity in po dosed albino rat assessed as protection against maximal electroshock-induced seizures after 4 hrs; format: functional
Rattus norvegicus [4] = assay: Anticonvulsant activity in po dosed albino rat assessed as protection against pentylenetetrazole-induced seizure after 4 hrs; format: functional
Mus musculus [5] = assay: Neurotoxicity in ip dosed albino mouse after 0.5 hrs by rotorod test; format: toxicity, organism-based; conditions: in vivo; in short: as §1
Rattus norvegicus [6] = assay: Hepatotoxicity in albino rat assessed as change in SGPT level at 30 mg/kg, po for 14 days (reference value: 46.1+/-5.25 units/ml); format: toxicity, organism-based; design: dose 30 mg/kg, route oral; conditions: in vivo, 336 h
[7] = Neurotoxicity in po dosed albino rat after 4 hrs; format: toxicity, organism-based; conditions: in vivo
Mus musculus [8] = assay: Anticonvulsant activity in ip dosed albino mouse assessed as protection against 6 Hz electroshock-induced seizures after 2 hrs; format: functional
Rattus norvegicus [9] = assay: Hepatotoxicity in albino rat assessed as change in SGOT level at 30 mg/kg, po for 14 days (reference value: 74.2+/-5.95 units/ml); format: toxicity, organism-based; design: dose 30 mg/kg, route oral; conditions: in vivo, 336 h
[10] = Protective index, ratio of TD50 for neurotoxicity to ED50 for protection against maximal electroshock-induced seizure in albino rat after 4 hrs; format: toxicity, organism-based; conditions: in vivo, read-out: Ratio TD50/ED50
In short: (§2)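 Rats received oral doses in groups of eight at the time of peak effect, with at least three points in the 10–90% range for seizure protection or minimal neurotoxicity. ED50, TD50 and 95% confidence intervals were computed by regression, and PI was calculated as TD50/ED50.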

[11] = Protective index, ratio of TD50 for neurotoxicity to ED50 for protection against pentylenetetrazole-induced seizure in albino rat after 4 hrs; format: toxicity, organism-based; conditions: in vivo, read-out: Ratio TD50/ED50; in short: as §2
Mus musculus [12] = assay: Anticonvulsant activity in ip dosed albino mouse assessed as protection against AMPA-induced clonic phase of seizures after 30 mins; format: functional; conditions: 0.5 h
In short: (§3)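 Mice were dosed i.p. over 10–100 µmol/kg. After 30 min, AMPA was injected i.c.v. into a lateral ventricle under ether anaesthesia, at 9.7 nmol for clonus or 11.7 nmol for forelimb tonic extension. Mice were observed singly for 30 min. ED50 values with 95% confidence limits were derived from dose–response data.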

Mus musculus [13] = assay: Anticonvulsant activity in ip dosed albino mouse assessed as protection against maximal electroshock-induced seizures after 0.5 hrs; format: functional; conditions: read-out: MED
Mus musculus [14] = assay: Anticonvulsant activity in ip dosed albino mouse assessed as protection against maximal electroshock-induced seizures after 4 hrs; format: functional; conditions: read-out: MED
Rattus norvegicus [15] = assay: Anticonvulsant activity in Wistar rat assessed as inhibition of GABA-induced seizures measuring minimum GABA level per 100 mg whole brain required for 50 % inhibition at 100 mg/kg, ip as single dose measured after 2 hrs (reference value: 46.4 +/- 5.50 ug/100 mg brain); format: functional; conditions: route intraperitoneal
Mus musculus [16] = assay: Anticonvulsant activity in ip dosed albino mouse assessed as protection against AMPA-induced tonic phase of seizures after 30 mins; format: functional; conditions: 0.5 h; in short: as §3

Cc1nc2ccccc2c(=O)n1C(=S)NC(=O)Nc1nc2ccc(Cl)cc2s1
GABA level (Rattus norvegicus [1]): 111 µg/100 mg brain
MTC (Mus musculus [2]): 300 mg/kg
ED50 (Rattus norvegicus [3]): 142 µmol/kg
ED50 (Rattus norvegicus [4]): 722 µmol/kg
MTC (Mus musculus [5]): 300 mg/kg
Activity (Rattus norvegicus [6]): 48.5 U/ml
TD50 at 4 h [7]: > 2500 µmol/kg
ED50 (Mus musculus [8]): 1230 µmol/kg
Activity (Rattus norvegicus [9]): 71.2 U/ml
selectivity ratio at 4 h [10]: > 17
selectivity ratio at 4 h [11]: > 3.4
ED50 (Mus musculus [12]): 70.3 µmol/kg
minimal effective dose (Mus musculus [13]): 30 mg/kg
minimal effective dose (Mus musculus [14]): 100 mg/kg
GABA level (Rattus norvegicus [15]): 92.1 µg/100 mg brain
ED50 (Mus musculus [16]): 56.9 µmol/kg
